The target of assay [1] is T1, Vascular endothelial growth factor receptor 2 (Homo sapiens, UniProt P35968). Kind of assay: Inhibition of human recombinant GST-fused VEGFR2 kinase domain transphosphorylation expressed in baculovirus expression system using poly-Glu-Tyr (4:1) as substrate measured after 10 mins in presence of gamma-[33P]-ATP by scintillation counting analysis.
Assay [2] concerns the target T1, Vascular endothelial growth factor receptor 2. Kind of assay: Inhibition of VEGF-induced human VEGFR2 autophosphorylation transfected in CHO cells measured after 2 hrs by chemiluminescence assay. In kind it is cell-based.
The test system of assay [3] is BaF3. Kind of assay: Antiproliferative activity against mouse BaF3 cells expressing KIT D816V mutant assessed as cell growth inhibition measured after 72 hrs by Alamar Blue assay. The note with it: BaF3, 72 h. (Resazurin is reduced to fluorescent resorufin, in cell work by metabolically active cells.)
The test system of assay [4] is BaF3. Kind of assay: Antiproliferative activity against mouse BaF3 cells expressing FLT3-ITD assessed as cell growth inhibition measured after 72 hrs by Alamar Blue assay. The note with it: BaF3, 72 h.
Assay [5] deals with BaF3. Kind of assay: Antiproliferative activity against mouse BaF3 cells assessed as cell growth inhibition measured after 72 hrs by Alamar Blue assay. The conditions noted are these: BaF3, 72 h.
Assay [6] deals with BaF3. Kind of assay: Antiproliferative activity against mouse BaF3 cells expressing Tel-FGFR3 assessed as cell growth inhibition measured after 72 hrs by Alamar Blue assay. The note with it: BaF3, 72 h.
Assay [7] concerns BaF3. Briefly: Antiproliferative activity against mouse BaF3 cells expressing Trp-MET assessed as cell growth inhibition measured after 72 hrs by Alamar Blue assay. The note with it: BaF3, 72 h.
Assay [8] concerns BaF3. Briefly: Antiproliferative activity against mouse BaF3 cells expressing Bcr-ABL assessed as cell growth inhibition measured after 72 hrs by Alamar Blue assay. The conditions noted are these: BaF3, 72 h.
Assay [9] deals with HUVEC. Kind of assay: Antiproliferative activity against bFGF-stimulated HUVEC cells assessed as cell growth inhibition measured after 24 hrs by BrdUrd incorporation based spectrophotometric analysis. The conditions noted are these: Homo sapiens.
The test system of assay [10] is BaF3. Briefly: Antiproliferative activity against mouse BaF3 cells expressing ERBB2 V659E mutant assessed as cell growth inhibition measured after 72 hrs by Alamar Blue assay. The note with it: BaF3, 72 h.
For assay [11], the system named is BaF3. Briefly: Antiproliferative activity against mouse BaF3 cells expressing NPM-ALK assessed as cell growth inhibition measured after 72 hrs by Alamar Blue assay. The note with it: BaF3, 72 h.
Assay [12] has as its system HUVEC. Briefly: Antiproliferative activity against VEGF-stimulated HUVEC cells assessed as cell growth inhibition measured after 24 hrs by BrdUrd incorporation based spectrophotometric analysis. The note with it: Homo sapiens.
The target in assay [13] is Cyclin-dependent kinase 1 (Homo sapiens) (UniProt P06493). Kind of assay: Inhibition of human recombinant GST-fused CDK1 expressed in baculovirus expression system using poly-Glu-Tyr (4:1) as substrate measured after 10 mins in presence of gamma-[33P]-ATP by scintillation counting analysis. In short, it runs like this: (§1)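 GST-fused kinase domains were expressed in baculovirus and purified on glutathione-Sepharose. 10 min at ambient temperature, stopped with EDTA. Filter binding and scintillation counting. IC50 by linear regression of percent inhibition.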

The subject of assay [14] is BaF3. Briefly: Antiproliferative activity against mouse BaF3 cells expressing PTC3-RET assessed as cell growth inhibition measured after 72 hrs by Alamar Blue assay. The conditions noted are these: BaF3, 72 h.
The test system of assay [15] is BaF3. Briefly: Antiproliferative activity against mouse BaF3 cells expressing Tel-PDGFRbeta assessed as cell growth inhibition measured after 72 hrs by Alamar Blue assay. The note with it: BaF3, 72 h.
The subject of assay [16] is BaF3. Kind of assay: Antiproliferative activity against mouse BaF3 cells expressing Tel-IGF-1R assessed as cell growth inhibition measured after 72 hrs by Alamar Blue assay. The note with it: BaF3, 72 h.
In assay [17] the target is Fibroblast growth factor receptor 3 (Homo sapiens) (UniProt P22607). Kind of assay: Inhibition of human recombinant GST-fused FGFR3 expressed in baculovirus expression system using poly-Glu-Tyr (4:1) as substrate measured after 10 mins in presence of gamma-[33P]-ATP by scintillation counting analysis. In a few lines: as §1
The target of assay [18] is Hepatocyte growth factor receptor (Homo sapiens) (UniProt P08581). Briefly: Inhibition of human recombinant GST-fused c-MET expressed in baculovirus expression system using poly-Glu-Tyr (4:1) as substrate measured after 10 mins in presence of gamma-[33P]-ATP by scintillation counting analysis. In a few lines:
as §1

Another assay relates to Mus musculus. Kind of assay: Anti-angiogenesis activity in FVB mouse model assessed as inhibition of VEGF-induced tissue weight at 50 mg/kg, po qd treated for 4 to 6 hrs prior to chamber implantation and continuing for 4 days measured after 24 hrs post last dose. It is filed as functional, organism-based. The note with it: time 5.0 day. In short, it runs like this:
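Chamber model in female FVB mice: VEGF (2 μg/mL) agar/heparin chambers s.c. in flank, oral dosing once daily starting 4-6 h before implantation and continuing 4 days; vascularized tissue harvested and weighed 24 h after final dose; 6 mice per group.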

Active and inactive are the calls of the source. No cut-off for these calls is given here.

Turning to `CCN1CCN(Cc2ccc(NC(=O)Nc3ccc(Oc4cc(NC)ncn4)cc3)cc2C(F)(F)F)CC1` [AST-487], the IC50 (usually the concentration at which inhibition is half-maximal) amounted to 3 nM in assay [1] and 230 nM in assay [2].
Regarding `CCN(CC)CCNC(=O)c1c(C)[nH]c(/C=C2\C(=O)Nc3ccc(F)cc32)c1C` [SUNITINIB], the IC50 was 1470 nM with BaF3 [3]; 35 nM with BaF3 [4]; > 10000 nM in the assay with BaF3 [5]; 1560 nM in the assay with BaF3 [6]; 5120 nM with BaF3 [7]; 7180 nM with BaF3 [8]. Moreover, the half-inhibitory concentration (IC50) was > 3000 nM in the assay with HUVEC [9]; 3850 nM in the assay with BaF3 [10]; 1150 nM with BaF3 [11]; 7 nM in the assay with HUVEC [12]; 297 nM with BaF3 [14]; 2.3 nM in the assay with BaF3 [15]. The IC50 with BaF3 [16] stood at 1290 nM. Moreover, the inhibition entry in assay [13], in [17] and in assay [18] was “Active” each time.
In the case of `Cc1[nH]c(/C=C2\C(=O)Nc3ccccc32)c(C)c1CCC(=O)O`, the outcome with Mus musculus was Active.

The values are drawn from ChEMBL document CHEMBL5252510, “A Novel Potent Oral Series of VEGFR2 Inhibitors Abrogate Tumor Growth by Inhibiting Angiogenesis” (J Med Chem, 2016).
